Assay results: ChEMBL document CHEMBL4689842, “EUbOPEN Chemogenomics Library wave 1” (2021)

Test system: HEK-293T
Test: Multiplex assay against HEK293T;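 for Population Tubulin-Different-Phenotype (%): share of the cells with healthy nuclei that show this phenotype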
Assay type: toxicity, cell-based
Details: human
Outline: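 Per cents of healthy-nucleus cells form the tubulin, mitochondrial-mass and membrane-permeability phenotype values. Live cells were stained at seeding with Hoechst33342, BioTracker Green Microtubule Cytoskeleton Dye, MitoTracker Red and Annexin V Alexa Fluor 680. After compound addition they were imaged on a CQ1 microscope at 37°C and 5% CO2, and CellPathfinder machine-learning gating split them into Hoechst high-intensity objects or normal cells, normal cells into healthy, pyknosed or fragmented nuclei, and pyknosed cells into mitotic or apoptotic.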

[1] = 12 h, 1 µM, compound concentration 1 uM, replicate 1
[2] = 12 h, 1 µM, compound concentration 1 uM, replicate 2
[3] = 12 h, 10 µM, compound concentration 10 uM, replicate 1
[4] = 12 h, 10 µM, compound concentration 10 uM, replicate 2
[5] = 24 h, 1 µM, compound concentration 1 uM, replicate 1
[6] = 24 h, 1 µM, compound concentration 1 uM, replicate 2
[7] = 24 h, 10 µM, compound concentration 10 uM, replicate 1
[8] = 24 h, 10 µM, compound concentration 10 uM, replicate 2
[9] = 48 h, 1 µM, compound concentration 1 uM, replicate 1
[10] = 48 h, 1 µM, compound concentration 1 uM, replicate 2
[11] = 48 h, 10 µM, compound concentration 10 uM, replicate 1
[12] = 48 h, 10 µM, compound concentration 10 uM, replicate 2

Nc1ccc(C(=O)Nc2cccc(-c3nc(N4CCOCC4)c4oc5ncccc5c4n3)c2)cn1
Population Apoptotic (%) [1]: 66% | Population Fragmented Nuclei (%) [1]: 24% | Population Healthy Nuclei (%) [1]: 15% | Population Hoechst High Intensity Objects (%) [1]: 19% | Population Mitochondria Different-Phenotype (%) [1]: 94% | Population Mitotic Cells (%) [1]: 33% | Population Normal (%) [1]: 80% | Population Pyknosed Nuclei (%) [1]: 60% | Population Tubulin-Different-Phenotype (%) [1]: 94% | Population Apoptotic (%) [2]: 34% | Population Fragmented Nuclei (%) [2]: 8% | Population Healthy Nuclei (%) [2]: 10% | Population Hoechst High Intensity Objects (%) [2]: 8% | Population Mitochondria Different-Phenotype (%) [2]: 46% | Population Mitotic Cells (%) [2]: 65% | Population Normal (%) [2]: 91% | Population Pyknosed Nuclei (%) [2]: 81% | Population Tubulin-Different-Phenotype (%) [2]: 80% | Total Cell Count [2]: 149 | Population Apoptotic (%) [3]: 83% | Population Fragmented Nuclei (%) [3]: 44% | Population Healthy Nuclei (%) [3]: 5% | Population Hoechst High Intensity Objects (%) [3]: 25% | Population Mitochondria Different-Phenotype (%) [3]: 100% | Population Mitotic Cells (%) [3]: 16% | Population Normal (%) [3]: 74% | Population Pyknosed Nuclei (%) [3]: 49% | Population Tubulin-Different-Phenotype (%) [3]: 76% | Total Cell Count [3]: 385 | Population Apoptotic (%) [4]: 53% | Population Fragmented Nuclei (%) [4]: 15% | Population Healthy Nuclei (%) [4]: 13% | Population Hoechst High Intensity Objects (%) [4]: 8% | Population Mitochondria Different-Phenotype (%) [4]: 75% | Population Mitotic Cells (%) [4]: 46% | Population Normal (%) [4]: 91% | Population Pyknosed Nuclei (%) [4]: 70% | Population Tubulin-Different-Phenotype (%) [4]: 70% | Total Cell Count [4]: 330 | Population Apoptotic (%) [5]: 64% | Population Fragmented Nuclei (%) [5]: 22% | Population Healthy Nuclei (%) [5]: 17% | Population Hoechst High Intensity Objects (%) [5]: 19% | Population Mitochondria Different-Phenotype (%) [5]: 95% | Population Mitotic Cells (%) [5]: 35% | Population Normal (%) [5]: 80% | Population Pyknosed Nuclei (%) [5]: 59% | Population Tubulin-Different-Phenotype (%) [5]: 90% | Total Cell Count [5]: 147 | Population Apoptotic (%) [6]: 40% | Population Fragmented Nuclei (%) [6]: 3% | Population Healthy Nuclei (%) [6]: 37% | Population Hoechst High Intensity Objects (%) [6]: 8% | Population Mitochondria Different-Phenotype (%) [6]: 68% | Population Mitotic Cells (%) [6]: 59% | Population Normal (%) [6]: 91% | Population Pyknosed Nuclei (%) [6]: 58% | Population Tubulin-Different-Phenotype (%) [6]: 96% | Total Cell Count [6]: 171 | Population Apoptotic (%) [7]: 80% | Population Fragmented Nuclei (%) [7]: 45% | Population Healthy Nuclei (%) [7]: 7% | Population Hoechst High Intensity Objects (%) [7]: 21% | Population Mitochondria Different-Phenotype (%) [7]: 100% | Population Mitotic Cells (%) [7]: 19% | Population Normal (%) [7]: 78% | Population Pyknosed Nuclei (%) [7]: 47% | Population Tubulin-Different-Phenotype (%) [7]: 79% | Total Cell Count [7]: 389 | Population Apoptotic (%) [8]: 67% | Population Fragmented Nuclei (%) [8]: 15% | Population Healthy Nuclei (%) [8]: 15% | Population Hoechst High Intensity Objects (%) [8]: 8% | Population Mitochondria Different-Phenotype (%) [8]: 81% | Population Mitotic Cells (%) [8]: 32% | Population Normal (%) [8]: 91% | Population Pyknosed Nuclei (%) [8]: 69% | Population Tubulin-Different-Phenotype (%) [8]: 50% | Total Cell Count [8]: 315 | Population Apoptotic (%) [9]: 67% | Population Fragmented Nuclei (%) [9]: 27% | Population Healthy Nuclei (%) [9]: 31% | Population Hoechst High Intensity Objects (%) [9]: 20% | Population Mitochondria Different-Phenotype (%) [9]: 82% | Population Mitotic Cells (%) [9]: 32% | Population Normal (%) [9]: 79% | Population Pyknosed Nuclei (%) [9]: 40% | Population Tubulin-Different-Phenotype (%) [9]: 86% | Total Cell Count [9]: 183 | Population Apoptotic (%) [10]: 61% | Population Fragmented Nuclei (%) [10]: 6% | Population Healthy Nuclei (%) [10]: 55% | Population Hoechst High Intensity Objects (%) [10]: 8% | Population Mitochondria Different-Phenotype (%) [10]: 49% | Population Mitotic Cells (%) [10]: 38% | Population Normal (%) [10]: 91% | Population Pyknosed Nuclei (%) [10]: 38% | Population Tubulin-Different-Phenotype (%) [10]: 92% | Total Cell Count [10]: 187 | Population Apoptotic (%) [11]: 75% | Population Fragmented Nuclei (%) [11]: 51% | Population Healthy Nuclei (%) [11]: 10% | Population Hoechst High Intensity Objects (%) [11]: 28% | Population Mitochondria Different-Phenotype (%) [11]: 97% | Population Mitotic Cells (%) [11]: 24% | Population Normal (%) [11]: 71% | Population Pyknosed Nuclei (%) [11]: 38% | Population Tubulin-Different-Phenotype (%) [11]: 60% | Total Cell Count [11]: 484 | Population Apoptotic (%) [12]: 73% | Population Fragmented Nuclei (%) [12]: 17% | Population Healthy Nuclei (%) [12]: 18% | Population Hoechst High Intensity Objects (%) [12]: 8% | Population Mitochondria Different-Phenotype (%) [12]: 84% | Population Mitotic Cells (%) [12]: 26% | Population Normal (%) [12]: 91% | Population Pyknosed Nuclei (%) [12]: 64% | Population Tubulin-Different-Phenotype (%) [12]: 55% | Total Cell Count [12]: 304

c1ccc2oc(-c3csc(C4CCN(Cc5nc6ncccc6[nH]5)CC4)n3)cc2c1
Population Apoptotic (%) [1]: 23% | Population Fragmented Nuclei (%) [1]: 23% | Population Healthy Nuclei (%) [1]: 39% | Population Hoechst High Intensity Objects (%) [1]: 19% | Population Membrane Permeable-Phenotype (%) [1]: 5% | Population Mitochondria Different-Phenotype (%) [1]: 5% | Population Mitotic Cells (%) [1]: 76% | Population Normal (%) [1]: 80% | Population Pyknosed Nuclei (%) [1]: 37% | Population Tubulin-Different-Phenotype (%) [1]: 7% | Total Cell Count [1]: 599 | Population Apoptotic (%) [2]: 13% | Population Fragmented Nuclei (%) [2]: 4% | Population Healthy Nuclei (%) [2]: 83% | Population Hoechst High Intensity Objects (%) [2]: 4% | Population Membrane Permeable-Phenotype (%) [2]: 1% | Population Mitochondria Different-Phenotype (%) [2]: 21% | Population Mitotic Cells (%) [2]: 86% | Population Normal (%) [2]: 95% | Population Pyknosed Nuclei (%) [2]: 11% | Population Tubulin-Different-Phenotype (%) [2]: 13% | Total Cell Count [2]: 1174 | Population Apoptotic (%) [3]: 17% | Population Fragmented Nuclei (%) [3]: 18% | Population Healthy Nuclei (%) [3]: 54% | Population Hoechst High Intensity Objects (%) [3]: 14% | Population Membrane Permeable-Phenotype (%) [3]: 5% | Population Mitochondria Different-Phenotype (%) [3]: 5% | Population Mitotic Cells (%) [3]: 82% | Population Normal (%) [3]: 85% | Population Pyknosed Nuclei (%) [3]: 26% | Population Tubulin-Different-Phenotype (%) [3]: 4% | Total Cell Count [3]: 511 | Population Apoptotic (%) [4]: 12% | Population Fragmented Nuclei (%) [4]: 6% | Population Healthy Nuclei (%) [4]: 86% | Population Hoechst High Intensity Objects (%) [4]: 3% | Population Membrane Permeable-Phenotype (%) [4]: 2% | Population Mitochondria Different-Phenotype (%) [4]: 10% | Population Mitotic Cells (%) [4]: 87% | Population Normal (%) [4]: 96% | Population Pyknosed Nuclei (%) [4]: 7% | Total Cell Count [4]: 1122 | Population Apoptotic (%) [5]: 20% | Population Fragmented Nuclei (%) [5]: 21% | Population Healthy Nuclei (%) [5]: 50% | Population Hoechst High Intensity Objects (%) [5]: 15% | Population Membrane Permeable-Phenotype (%) [5]: 8% | Population Mitochondria Different-Phenotype (%) [5]: 10% | Population Mitotic Cells (%) [5]: 79% | Population Normal (%) [5]: 84% | Population Pyknosed Nuclei (%) [5]: 28% | Population Tubulin-Different-Phenotype (%) [5]: 13% | Total Cell Count [5]: 538 | Population Apoptotic (%) [6]: 15% | Population Fragmented Nuclei (%) [6]: 5% | Population Healthy Nuclei (%) [6]: 86% | Population Hoechst High Intensity Objects (%) [6]: 6% | Population Membrane Permeable-Phenotype (%) [6]: 4% | Population Mitochondria Different-Phenotype (%) [6]: 12% | Population Mitotic Cells (%) [6]: 84% | Population Normal (%) [6]: 93% | Population Pyknosed Nuclei (%) [6]: 7% | Population Tubulin-Different-Phenotype (%) [6]: 30% | Total Cell Count [6]: 1346 | Population Apoptotic (%) [7]: 16% | Population Fragmented Nuclei (%) [7]: 20% | Population Healthy Nuclei (%) [7]: 60% | Population Hoechst High Intensity Objects (%) [7]: 15% | Population Membrane Permeable-Phenotype (%) [7]: 7% | Population Mitochondria Different-Phenotype (%) [7]: 5% | Population Mitotic Cells (%) [7]: 83% | Population Normal (%) [7]: 84% | Population Pyknosed Nuclei (%) [7]: 19% | Population Tubulin-Different-Phenotype (%) [7]: 7% | Total Cell Count [7]: 500 | Population Apoptotic (%) [8]: 5% | Population Fragmented Nuclei (%) [8]: 11% | Population Healthy Nuclei (%) [8]: 84% | Population Hoechst High Intensity Objects (%) [8]: 3% | Population Membrane Permeable-Phenotype (%) [8]: 6% | Population Mitochondria Different-Phenotype (%) [8]: 2% | Population Mitotic Cells (%) [8]: 95% | Population Normal (%) [8]: 96% | Population Pyknosed Nuclei (%) [8]: 3% | Population Tubulin-Different-Phenotype (%) [8]: 9% | Total Cell Count [8]: 1653
